Reference: publication PMC8635173 (Chemical Science, 2021)
Read-outs that look alike come from different tables or passages of the source.

Assays:
Aqueous solubility = format: physicochemical
ctDNA = test: DNA binding affinity by isothermal titration calorimetry; design: species or system calf
NCI-H460 cells [1] = test: Cellular uptake of platinum by ICP-MS; format: cell-based, human; conditions: for decrease in Pt levels in cells: 2 h treatment
[2] = tested on: HCT116 colorectal carcinoma; test: Anti-proliferative NBB assay; format: cell-based, human; conditions: read-out: IC50 HCT116; 72 h
[3] = tested on: different cancer cell lines; test: Anti-proliferative NBB assay, summary over several cancer cell lines; format: cell-based, human; conditions: for IC50: read-out: IC50 toward different cell lines, NCI-H460 lung, PLC liver and HCT116 colorectal carcinomas
[4] = tested on: DNA duplex bearing cytosine–cytosine (CC) mismatched base pairs; test: DNA binding affinity by ITC
[5] = tested on: PLC primary liver carcinoma; test: Anti-proliferative NBB assay; format: cell-based, human; conditions: read-out: IC50 PLC; 72 h
LC3 (LC3-II) = test: Immunoblotting of autophagy marker LC3; format: cell-based, human; conditions: Western blotting; 1a 0-30 µM 6 h or 10 µM 6-24 h; cisplatin 0-20 µM 6 h
[6] = tested on: NCI-H460 lung cancer xenografts; test: In vivo anti-tumor study; design: species or system nude mouse; conditions: 1a 25 mg kg^−1 i.v., 14 days
Procedure, shortened: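 Nude mice bearing NCI-H460 xenografts were randomised into groups (n = 6). Groups received test compound (25 mg kg⁻¹) or PBS vehicle i.v. for 14 days; cisplatin (1.5 mg kg⁻¹ i.v.) on a similar regimen served as positive control. Tumour volume was tracked. Dissected tumours were weighed and examined by H&E and Ki-67 immunohistochemistry. Data are given as mean ± standard error.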

[7] = target: guanine–cytosine (GC)-rich DNA; test: DNA binding affinity by ITC; conditions: read-out: KD (GC-rich DNA), one-site binding model, pH 7.4
[8] = tested on: NCI-H460 non-small cell lung carcinoma; test: Anti-proliferative NBB assay; format: cell-based, human; conditions: read-out: IC50 NCI-H460; 72 h
NCI-H460 cells [9] = test: Lysosomal integrity; format: cell-based, human; conditions: 10 µM, 24 h
Procedure, shortened: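 NCI-H460 cells were exposed to test compound (10 μM) for 24 h and then stained. Stains were acridine orange (10 μM), LysoTracker Deep Red with MitoTracker Green (50 nM), and pepstatin A–BODIPY FL conjugate (1 μM) co-stained with LysoTracker Deep Red. Imaging was by confocal microscopy, checking vesicular staining loss and cytosolic probe leakage against vehicle.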

NCI-H460 cells [10] = test: Mitochondrial depolarization assay; format: cell-based, human; conditions: 10 µM, 24 h, relative to vehicle
[11] = tested on: MDA-MB-231 triple-negative breast cancer carcinoma; test: Anti-proliferative NBB assay; format: cell-based, human; conditions: read-out: IC50 MDA-MB-231; 72 h
NCI-H460 cells [12] = test: Subcellular distribution of platinum content by ICP-MS; format: cell-based, human; conditions: 24 h treatment
[13] = In vivo systemic toxicity; design: species or system nude mouse
Procedure, shortened: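 Tumour-bearing nude mice (n = 6) received test compound (25 mg kg⁻¹ i.v.) or PBS vehicle for 14 days. Body weight was tracked throughout. At day 14, major organs were harvested for H&E histology, and blood was analysed for ALT and creatinine.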

calf thymus DNA (ctDNA) = test: UV-vis absorption titration with DNA; format: binding; conditions: complex 30 µM, Tris-HCl pH 7.4
[14] = Lipophilicity measurement; format: physicochemical; conditions: n-octanol / 0.9 % aqueous NaCl, 298 K
NCI-H460 cells [15] = test: Cell cycle analysis by flow cytometry; format: cell-based, human; conditions: 10 µM
A2780 ovarian carcinoma = test: Anti-proliferative NBB assay; format: cell-based, human; conditions: read-out: IC50 A2780; 72 h
[16] = Particle size by nanoparticle tracking analysis; format: physicochemical
[17] = tested on: NCI-H460 cancer cells and CCD-19Lu normal fibroblast cells; test: Comparative cellular uptake, cancer versus normal cells, ICP-MS; format: cell-based, human
[18] = tested on: CCD-19Lu normal lung fibroblast; test: Anti-proliferative NBB assay; format: cell-based, human; conditions: read-out: IC50 CCD-19Lu; 72 h
NCI-H460 cells [19] = test: γ-H2AX immunofluorescence staining; format: cell-based, human; conditions: 10 µM, 24 h post-treatment
[20] = tested on: telomeric G-quadruplex (HTelo) DNA; test: UV-vis absorption titration with DNA; format: binding; conditions: at λmax of 345 nm
[21] = tested on: β-glucosidase (from almonds); test: Enzymatic cleavage of the glycosidic linkage, UPLC/MS; format: in vitro ADME
Procedure, shortened: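 Test compound incubated with almond β-glucosidase (0.5 U mL⁻¹) in PBS pH 5.8 at 37 °C for up to 24 h. Enzyme-free controls were run in PBS pH 5.8 and pH 7.4. Release of the deglycosylated aglycone was followed over time by UPLC/MS peak tracking (retention time and m/z).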

NCI-H460 cells [22] = test: Annexin V-FITC/PI double staining, flow cytometry; format: cell-based, human; conditions: 20 µM, 72 h
[23] = tested on: NCI-H460 cells stably expressing mRFP-GFP-LC3; test: Live cell imaging of mRFP-GFP-tagged LC3; format: cell-based, human; conditions: 10 µM, 24 h
NCI-H460 cells [24] = test: Intracellular oxidant level; format: cell-based, human; conditions: 10 µM, 24 h

[Pt(tpy)(C?CArOGlu)](CF3SO3) [Complex 1a]
solubility (water) (Aqueous solubility): 8600 µg/mL
fold lower KD than 2 (ctDNA) (ctDNA; 1a versus 2): 27.5 fold
Kd (ctDNA; read-out: KD (ctDNA), ITC, one-site binding model, pH 7.4): 0.48 µM
fold higher intracellular Pt level than 1b (NCI-H460 cells [1]; 10 µM, after 24 h): ca. 3.2 fold
fold higher intracellular Pt level than 1c (NCI-H460 cells [1]; 10 µM, after 24 h): ~8 fold
fold higher intracellular Pt level than 1d (NCI-H460 cells [1]; 10 µM, after 24 h): ~1.6 fold
decrease in Pt levels in cells (NCI-H460 cells [1]; hypertonic sucrose (450 mM)): 27.4%
decrease in Pt levels in cells (NCI-H460 cells [1]; incubation at 4 °C): 77.1%
reduction in the cellular Pt level (upper figure) (NCI-H460 cells [1]; low temperature (4 °C) or inhibition of endocytosis): up to 80%
decrease in Pt levels in cells (NCI-H460 cells [1]; nocodazole (50 µM)): 41.9%
IC50 [2]: 7.5 ± 0.6 µM
fold higher anti-proliferative activity than 1b ([3]; most of the cancer cell lines, 72 h): 1.4- to 2.4 fold
IC50 ([3]; 24 h post-treatment): > 100 µM
IC50 ([3]; after 48 h): 54.6 to 74.5 µM
fold higher binding affinity than 2 (CC mismatched DNA) ([4]; 1a versus 2): 4.3 fold
Kd ([4]; read-out: KD (CC mismatched DNA), ITC, one-site binding model, pH 7.4): 19.6 µM
IC50 [5]: 17.2 ± 1.2 µM
level of LC3-II (LC3 (LC3-II)): increased levels
immunohistochemical staining for Ki-67 in tumor specimens [6]: significant reduction
Kd [7]: 74.1 µM
IC50 [8]: 7.1 ± 0.3 µM
lysosomal integrity (NCI-H460 cells [9]): disruption of lysosomes
decrease in red fluorescence of JC-1 (mitochondrial depolarization) (NCI-H460 cells [10]): ca. 21%
IC50 [11]: 23.8 ± 5.8 µM
Pt content in cytosolic fraction (NCI-H460 cells [12]): 55%
Pt content in mitochondrial fraction (NCI-H460 cells [12]): 37%
Pt content in nuclear fraction (NCI-H460 cells [12]): 9%
histopathology of major organs (heart, liver, spleen, lungs and kidneys) ([13]; 25 mg kg^−1 i.v., after 14 days, H&E): No obvious histopathological lesion
plasma level of alanine aminotransferase (ALT) ([13]; 25 mg kg^−1 i.v., day 14): comparable to those in the vehicle control
plasma level of creatinine (CREA) ([13]; 25 mg kg^−1 i.v., day 14): comparable to those in the vehicle control
death or weight loss of mice ([13]; throughout the 14-day treatment period): None of the mice died or displayed any sign of weight loss
bathochromic (red) shift of lowest-energy absorption band upon addition of ctDNA (calf thymus DNA (ctDNA)): 42 nm
hypochromism upon addition of ctDNA (calf thymus DNA (ctDNA); lowest-energy absorption band): 16.8%
lipophilicity (log P) [14]: −0.88
increase in G0/G1 populations (NCI-H460 cells [15]; 24 h, versus vehicle): 9.3%
change in cell populations on prolonging treatment to 48 h (NCI-H460 cells [15]; 48 h compared with 24 h): no significant increase in cell populations
IC50 (A2780 ovarian carcinoma): 8.7 ± 0.2 µM
average hydrodynamic diameter ([16]; RPMI 1640 cell culture medium containing 10% fetal bovine serum): 87.3 ± 4.6 nm
average hydrodynamic diameter ([16]; aqueous solution containing 1% DMSO, 100 µM): 139.6 ± 2.5 nm
fold higher Pt accumulation in NCI-H460 than in CCD-19Lu cells [17]: 1.9 fold
IC50 [18]: > 100 µM
γ-H2AX foci in nuclei (NCI-H460 cells [19]): some significant fluorescent γ-H2AX foci
hypochromism upon addition of HTelo DNA [20]: 19.6%
conversion of 1a into 1d ([21]; buffer control without β-glu, PBS pH 5.8, 24 h): ca. 2%
conversion of 1a into 1d ([21]; β-glu 0.5 U mL^−1, PBS pH 5.8, 37 °C, 24 h): more than 70%
necrotic cell death (annexin V-negative and PI-positive) (NCI-H460 cells [22]): 91%
Pearson's colocalization coefficient of green and red LC3 puncta [23]: 0.64
increment in DCF fluorescence intensity versus vehicle control (NCI-H460 cells [24]): ~1.2 fold

N.N.[Cl][Pt][Cl] [Cisplatin, reference compound]
IC50 [2]: 5.1 ± 0.4 µM
IC50 [5]: 9.1 ± 1.2 µM
level of LC3-II (LC3 (LC3-II)): dose-dependent increase
IC50 [8]: 6.9 ± 0.5 µM
lysosomal integrity (NCI-H460 cells [9]): negligible damage to the cellular lysosomes
decrease in red fluorescence of JC-1 (mitochondrial depolarization) (NCI-H460 cells [10]): 8.3%
IC50 [11]: 19.7 ± 1.6 µM
increase in G2/M populations (NCI-H460 cells [15]; 24 h, versus vehicle): 53.7%
IC50 (A2780 ovarian carcinoma): 8.9 ± 0.7 µM
IC50 [18]: 30.8 ± 4.9 µM
γ-H2AX foci in nuclei (NCI-H460 cells [19]): even more markedly increased
late apoptosis (annexin V-positive and PI-positive) (NCI-H460 cells [22]): 87.2%
